# A selection: hits, their analogues and other compounds. The true share with any hit is near 1.8%.
# CHRM5 PAM: potentiates acetylcholine response at human M5 receptor | AID 624038 | P08912 | CHO-K1 hM5, Fluo-8 calcium, ACh EC20 PAM; 0% = ACh EC20, 100% = ACh EC100 | 360,000 compounds, 0.3% hits | activation, % at 3 µM;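 active = activation above the run cutoff, the mean activation of all test compounds plus 3 SD, cut at about 18% in these data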
#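 Measured by: Fluo-8 calcium fluorescence; material: human M5 receptor in CHO-K1 cells; schedule: Post-acetylcholine fluorescence recording 140 s; benchmarks: low control EC20 acetylcholine (0%), high control EC100 acetylcholine (100%); read-out: Max/basal fluorescence ratio as % of EC20–EC100 ACh window; compound: single dose, 3 µM nominal final test concentration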
# CHRM4 antagonist: antagonists of human muscarinic M4 receptor (CHRM4). P08173. CHO-hM4 cells, ACh EC80, Fluo-8 calcium fluorescence. inhibition, % at 3 µM. 360,000 compounds, 0.73% hits;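 active = inhibition above its plate's cutoff, the mean inhibition of sample wells plus 3 SD, cut at about 27% in these data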;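 note: 0% = acetylcholine EC80 with DMSO and 100% = DMSO without agonist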
# M5 ag: CHRM5 agonism in calcium assay. P08912. CHO-K1 hM5 cells, Fluo-8 calcium fluorescence; 0% DMSO wells, 100% maximal acetylcholine response. activation, % at 3 µM. 360,000 compounds, 0.19% hits. AID 624037;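 active = activation above the run's mean over test compounds plus 3 SD, cut at about 23% in these data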;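 note: signal is peak over basal fluorescence ratio across the kinetic read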
# CHRM4 PAM: potentiates acetylcholine response at human M4 receptor. activation, % at 3 µM. P08173. 360,000 compounds, 0.4% hits. CHO-K1 hM4/Gqi5, Fluo-8 calcium fluorescence, ACh EC20; 0% = ACh EC20, 100% = maximal ACh. AID 624126;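 active = activation above its plate's cutoff, the mean activation of sample wells plus 3 SD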
# M4 ag: CHRM4 agonism in calcium assay; P08173; CHO-K1 hM4/Gqi5, Fluo-8 calcium fluorescence; vehicle 0%, full acetylcholine response 100%; activation, % at 3 µM; 360,000 compounds, 0.14% hits; AID 624127;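 active = activation above the run mean over all test wells plus 3 SD, cut at about 32% in these data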;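 note: peak over basal fluorescence ratio per well then scaled between controls; 0% = DMSO wells and 100% = acetylcholine at EC100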
# CHRM5 antagonist: CHRM5 antagonism in calcium assay; CHO-hM5 cells, Fluo-8 calcium fluorescence, ACh EC80; 360,000 compounds, 0.59% hits; inhibition, % at 3 µM; P08912; AID 624040;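 active = inhibition above a per-plate cutoff, the mean of that plate's test compounds plus 3 SD, cut at about 27% in these data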;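 note: 0% = acetylcholine EC80 with DMSO and 100% = DMSO without agonist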
# Starred values were filed as active, the others as inactive.
SMILES,CHRM5 PAM,CHRM4 antagonist,M5 ag,CHRM4 PAM,M4 ag,CHRM5 antagonist
CCN(CC)S(=O)(=O)c1cccc(NC(=O)CNc2cccc(S(=O)(=O)N3CCCC3)c2)c1,-12,12,-2,-6,8,38*
CCN(C)C1CN(Cc2cn(CCCC(=O)OC)nn2)S(=O)(=O)C1 (configuration not stated),7,-6,1,2,1,-3
O=C(CCCn1c(=O)[nH]c2ccsc2c1=O)N1CCCCC1,26*,-3,-6,9,0,2
COc1cccc(/C=C/C(=O)OCC(=O)c2c[nH]c3ccccc23)c1OC,-18,13,-1,-9,14,27*
CC(=O)NCCNc1nc2cc(-c3ccc4c(ccn4C)c3)sc2c(=O)n1C,0,-7,2,0,1,-4
CCCc1cc(=O)n2[nH]c(NC(=O)c3ccco3)nc2n1,4,-24,0,14*,0,0
CC1=CC(C)(C)N(C(=O)c2ccccc2)c2ccc(C)cc21,6,2,23*,-5,8,2
COc1ccc(CCn2c(=O)[nH]c3cc(C(=O)NCCN4CCOCC4)ccc3c2=O)cc1OC,12,21,-1,29*,4,-6
COc1cc(F)ccc1-c1csc(C(C)(O)c2ccc(F)c(F)c2)n1 (configuration not stated),-9,9,-5,-4,-1,5
COc1ccc(OC)c(/C=N/NC(=O)C(=O)N2CCCC2)c1,2,-16,2,22*,-1,6
C1=C[C@H]2CCCN3CC[C@@H]([C@@H]2[C@]32CO2)[C@H]1CCOCc1ccccc1,-7,0,-3,-4,3,4
Cc1cc(Br)ccc1NC(=O)CNC(=O)CN1C(=O)NC2(CCCCCC2)C1=O,-3,-1,1,-1,2,7
CC1(C(=O)Nc2cnc3ccccc3c2)CCN1Cc1cc2ccccc2o1 (configuration not stated),-11,15,0,-12,11,20
c1ccc2c(c1)CCc1ccccc1C2=C1CCNCC1,-32,99*,-19,-61,2,99*
Cc1cc(C)n2nc(SCCOc3ccccc3)nc2n1,3,-22,1,21*,2,5
CCN(c1ccccc1)S(=O)(=O)c1ccc(Cl)nc1,9,1,-9,0,0,2
Cn1c(N)c(N2CCCCC2)c(=O)n(CC(=O)Nc2ccc(Cl)c(Cl)c2)c1=O,19*,3,6,24,0,-4
COc1ccccc1CN1C[C@@H]2C[C@@H](c3ccccc3OC)N3CCC[C@@]23C1=O,4,30*,-6,-24,0,-2
COc1ccc(Br)cc1C(=O)NCc1cccnc1,-2,1,-6,-1,1,-3
COc1ccccc1NS(=O)(=O)c1cccc(NC(=O)Nc2ccc(Cl)cc2)c1,-20,46*,7,-16,19,66*
CN1C(=O)C(O)(CC(=O)c2ccncc2)c2ccccc21 (configuration not stated),17,-9,-1,19*,2,-6
CCC(=O)c1ccc(OCC(=O)Nc2cccc(S(=O)(=O)N3CCCCCC3)c2)cc1,-31,25,5,-13,26,29*
CCCCN(C)c1c(C)nc2ccc(C(=O)NCCOc3ccc(OC)cc3)cn12,-24,10,0,-9,12,29*
CCN(CC)CCNc1nc2c(c(=O)[nH]c(=O)n2C)n1CC(O)COc1ccc(Cl)cc1Cl (configuration not stated),3,11,-6,-6,0,4
Cn1ccc2c(-c3ccc4c(c3)OCCO4)cc3c(c21)C1CCC3C1 (configuration not stated),-4,6,0,10,0,3
COc1ccc(NC(=O)C(c2ccncc2)n2c(=O)c(-c3ccccc3)nc3ccccc32)cc1 (configuration not stated),-2,-4,2,2,5,2

# Compound activity as filed in PubChem BioAssay.
